Reference: ChEMBL document CHEMBL5257137, “Inhibition of Thiamine Diphosphate-Dependent Enzymes by Triazole-Based Thiamine Analogues” (ACS Med Chem Lett, 2023)

Columns and labels:
Escherichia coli [1] = assay: Inhibition of Escherichia coli OGDHc E1 subunit assessed as DCPIP reduction at 250 uM preincubated for 60 mins followed by […] addition using 125 uM ThDP as substrate by microplate reader analysis
Escherichia coli [2] = assay: Inhibition of Escherichia coli OGDHc E1 subunit assessed as DCPIP reduction at 250 uM preincubated for 60 mins followed by […] addition using 50 uM ThDP as substrate by microplate reader analysis
Procedure, shortened: (§1)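 Single-point preliminary screen with compound at 250 μM and ThDP at 50 μM. Values are means of three technical replicates.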

Aerococcus viridans [3] = assay: Inhibition of Aerococcus viridans pyruvate oxidase at 250 uM preincubated for 30 mins followed by pyruvate addition using 125 uM ThDP as substrate by microplate reader analysis
Aerococcus viridans [4] = assay: Inhibition of Aerococcus viridans pyruvate oxidase at 250 uM preincubated for 30 mins followed by pyruvate addition using 50 uM ThDP as substrate by microplate reader analysis; procedure, shortened: as §1
[5] = target: T1, Pyruvate dehydrogenase E1 component subunit alpha, somatic form, mitochondrial (Sus scrofa, UniProt P29804); assay: Inhibition of porcine PDHc E1-subunit assessed as DCPIP reduction preincubated for 30 mins followed by pyruvate addition using 10 uM ThDP as substrate by microplate reader analysis
T1 sequence (P29804 whole entry): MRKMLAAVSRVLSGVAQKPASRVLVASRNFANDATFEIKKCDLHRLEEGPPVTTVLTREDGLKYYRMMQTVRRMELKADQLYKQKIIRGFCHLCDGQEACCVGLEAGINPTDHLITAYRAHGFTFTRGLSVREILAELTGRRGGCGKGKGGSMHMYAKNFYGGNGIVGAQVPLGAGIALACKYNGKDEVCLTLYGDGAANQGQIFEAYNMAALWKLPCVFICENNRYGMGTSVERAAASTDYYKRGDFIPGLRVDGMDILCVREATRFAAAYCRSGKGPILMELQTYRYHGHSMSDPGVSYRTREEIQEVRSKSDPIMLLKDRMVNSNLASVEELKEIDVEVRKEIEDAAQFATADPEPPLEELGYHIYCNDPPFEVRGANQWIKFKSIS

[6] = target: T1, Pyruvate dehydrogenase E1 component subunit alpha, somatic form, mitochondrial; assay: Inhibition of porcine PDHc E1-subunit assessed as inhibition constant preincubated for 30 mins followed by pyruvate addition using 10 uM ThDP as substrate by microplate reader analysis
Plasmodium falciparum [7] = assay: Antiplasmodial activity against Plasmodium falciparum 3D7 infected in human erythrocyte assessed as intraerythrocytic growth inhibition in thiamine-free medium by [3H]-hypoxanthine incorporation assay; format: functional, organism-based; details: 3D7, Erythrocyte
Plasmodium falciparum [8] = assay: Antiplasmodial activity against chloroquine-sensitive Plasmodium falciparum 3D7 infected in human erythrocyte assessed as inhibition of parasite proliferation in presence of 2.97uM thiamine by SYBR-Safe assay; format: functional, organism-based; details: 3D7, Erythrocyte
Procedure, shortened: (§2)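 P. falciparum 3D7-infected erythrocytes were exposed to compound in culture medium with added thiamine, 2.97 μM or 297 μM. Proliferation was read as parasite DNA by SYBR-Safe assay.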

Plasmodium falciparum [9] = assay: Antiplasmodial activity against chloroquine-sensitive Plasmodium falciparum 3D7 infected in human erythrocyte assessed as inhibition of parasite proliferation in thiamine free medium by SYBR-Safe assay; format: functional, organism-based; details: 3D7, Erythrocyte
Procedure, shortened: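 3D7 parasites in human erythrocytes cultured in thiamine-free medium with a range of compound concentrations. […] Means come from three independent experiments, each run in three technical replicates.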

Plasmodium falciparum [10] = assay: Antiplasmodial activity against Plasmodium falciparum 3D7 infected in human erythrocyte assessed as intraerythrocytic growth inhibition in presence thiamine-rich medium by [3H]-hypoxanthine incorporation assay; format: functional, organism-based; details: 3D7, Erythrocyte
Plasmodium falciparum [11] = assay: Antiplasmodial activity against chloroquine-sensitive Plasmodium falciparum 3D7 infected in human erythrocyte assessed as inhibition of parasite proliferation in presence of 297uM thiamine by SYBR-Safe assay; format: functional, organism-based; details: 3D7, Erythrocyte; procedure, shortened: as §2

Question: What does the source list for `COc1ccc(-c2cn(CCCc3cn(Cc4cnc(C)nc4N)nn3)nn2)cc1`?
Answer: inhibition (Escherichia coli [1]): < 20%; inhibition (Escherichia coli [2]): < 20%; inhibition (Aerococcus viridans [3]): < 20%; inhibition (Aerococcus viridans [4]): < 20%

Question: Which results are given for `Cc1ncc(Cn2cc(CCn3cc(-c4ccccc4)nn3)nn2)c(N)n1`?
Answer: inhibition (Escherichia coli [1]): < 20%; inhibition (Aerococcus viridans [3]): < 20%

Question: With `COc1ccc(-c2cn(CCc3cn(Cc4cnc(C)nc4N)nn3)nn2)cc1` as the compound, how does the inhibition (Escherichia coli [1]) read?
Answer: The inhibition was under 20%.

Question: And the inhibition (Aerococcus viridans [3])?
Answer: Its inhibition is under 20%.

Question: And the inhibition (Aerococcus viridans [4])?
Answer: The inhibition was under 20%.

Question: For `Cc1ncc(Cn2cc(CCCC(=O)NO)nn2)c(N)n1`, which IC50 [5] is on record?
Answer: The IC50 was 9 µM.

Question: What about the Ki [6] of the same compound?
Answer: Its Ki is 0.045 µM.

Question: For `Cc1ncc(Cn2cc(CCCn3cc(-c4ccccc4)nn3)nn2)c(N)n1`, which inhibition (Escherichia coli [1]) is on record?
Answer: Its inhibition is under 20%.

Question: And the inhibition (Escherichia coli [2])?
Answer: The inhibition was under 20%.

Question: And the inhibition (Aerococcus viridans [3])?
Answer: Its inhibition is under 20%.

Question: And the inhibition (Aerococcus viridans [4])?
Answer: Its inhibition is under 20%.

Question: `Cc1ncc(Cn2cc(CCCn3cc(-c4ccc(F)cc4)nn3)nn2)c(N)n1` was tested. Which inhibition (Escherichia coli [1]) did it give?
Answer: Its inhibition is under 20%.

Question: And the inhibition (Escherichia coli [2])?
Answer: Its inhibition is under 20%.

Question: What about the inhibition (Aerococcus viridans [3]) of the same compound?
Answer: The inhibition was under 20%.

Question: What about the inhibition (Aerococcus viridans [4]) of the same compound?
Answer: The inhibition was under 20%.

Question: What does the source list for `COc1ccc(-c2cn(CCCCc3cn(Cc4cnc(C)nc4N)nn3)nn2)cc1`?
Answer: inhibition (Escherichia coli [1]): < 20%; inhibition (Escherichia coli [2]): < 20%; inhibition (Aerococcus viridans [3]): < 20%; IC50 [5]: 6 µM; inhibition (Aerococcus viridans [4]): < 20%

Question: For `Cc1ncc(Cn2cc(CCCCn3cc(-c4ccc(F)cc4)nn3)nn2)c(N)n1`, which inhibition (Escherichia coli [1]) is on record?
Answer: The inhibition was under 20%.

Question: What about the inhibition (Escherichia coli [2]) of the same compound?
Answer: Its inhibition is under 20%.

Question: And the inhibition (Aerococcus viridans [3])?
Answer: The inhibition was under 20%.

Question: What about the inhibition (Aerococcus viridans [4]) of the same compound?
Answer: The inhibition was under 20%.

Question: What does the source list for `Cc1ncc(Cn2cc(CCCCn3cc(-c4ccccc4)nn3)nn2)c(N)n1`?
Answer: inhibition (Escherichia coli [1]): < 20%; inhibition (Escherichia coli [2]): < 20%; inhibition (Aerococcus viridans [3]): < 20%; inhibition (Aerococcus viridans [4]): < 20%

Question: Which results are given for `Cc1ncc(Cn2cc(CCn3cc(-c4ccc(F)cc4)nn3)nn2)c(N)n1`?
Answer: inhibition (Escherichia coli [1]): < 20%; inhibition (Aerococcus viridans [3]): < 20%; inhibition (Aerococcus viridans [4]): < 20%

Question: Which results are given for `Cc1ncc(C[n+]2csc(CCO)c2C)c(O)n1`?
Answer: IC50 (Plasmodium falciparum [7]): 11 µM; IC50 (Plasmodium falciparum [8]): 5200 µM; IC50 (Plasmodium falciparum [9]): 11 µM; IC50 (Plasmodium falciparum [10]): 5.2 µM; IC50 (Plasmodium falciparum [11]): 5500 µM

Question: Which IC50 [5] does the source give for `Cc1ncc(Cn2cc(CCCCC(=O)NO)nn2)c(N)n1` here?
Answer: The IC50 was 8 µM.

Question: And the Ki [6]?
Answer: The Ki was 0.04 µM.

Question: And the IC50 (Plasmodium falciparum [9])?
Answer: The IC50 was 3 µM.
